Measurements: ChEMBL document CHEMBL5647697, “Akt inhibition synergizes with polycomb repressive complex 2 inhibition in the treatment of multiple myeloma” (2019)
Active and inactive are the calls of the source. No cut-off for these calls is given here.

What was measured:
[1] = test system: OPM-2/BTZ; assay: Downregulation of EZH2 mRNA expression in human OPM-2/BTZ cells at 3 micromol/L after 24 hrs by qRT-PCR analysis; format: functional, cell-based; conditions: dose 3.0 µmol/L
[2] = test system: NCI-H929; assay: Downregulation of EZH2 protein expression in human NCI-H929 cells at 0.3 to 5 micromol/L for 6 to 48 hrs by Western blot analysis; format: functional, cell-based; conditions: dose 0.3-5 µmol/L, time 6-48 hrs
Method in brief: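 MM.1S and H929 cells exposed to TAS-117 at the indicated doses for 48 h, or to 5 μmol/L for the indicated times. Immunoblot with GAPDH, Akt and H3 as loading controls; EZH2 quantified relative to GAPDH.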

[3] = test system: NCI-H929; assay: Downregulation of phospho-Rb protein expression in human NCI-H929 cells incubated at 0.3 to 3 micromol/L for 48 hrs by Western blot analysis; format: functional, cell-based; conditions: dose 0.3-3 µmol/L
Method in brief: (§1)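 MM.1S and H929 cells given TAS-117 at the indicated doses for 48 h. Protein levels assessed by immunoblot.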

[4] = test system: NCI-H929; assay: Downregulation of CDK2 protein expression in human NCI-H929 cells incubated at 0.3 to 3 micromol/L for 48 hrs by Western blot analysis; format: functional, cell-based; conditions: dose 0.3-3 µmol/L; method in brief: as §1
[5] = test system: NCI-H929; assay: Downregulation of CDK1 protein expression in human NCI-H929 cells incubated at 0.3 to 3 micromol/L for 48 hrs by Western blot analysis; format: functional, cell-based; conditions: dose 0.3-3 µmol/L; method in brief: as §1
[6] = test system: NCI-H929; assay: Downregulation of E2F2 mRNA expression in human NCI-H929 cells incubated at 0.3 to 3 micromol/L for 24 hrs by qRT-PCR analysis; format: functional, cell-based; conditions: dose 0.3-3 µmol/L
Method in brief: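 MM.1S and H929 cells given TAS-117 at the indicated doses for 24 h. mRNA measured by RT-qPCR, fold change after normalization to GAPDH; SD of triplicates; significance versus untreated control.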

[7] = test system: NCI-H929; assay: Downregulation of E2F1 protein expression in human NCI-H929 cells incubated at 0.3 to 3 micromol/L for 48 hrs by Western blot analysis; format: functional, cell-based; conditions: dose 0.3-3 µmol/L; method in brief: as §1
[8] = test system: OPM-2/BTZ; assay: Downregulation of E2F1 protein expression in human OPM-2/BTZ cells incubated at 0.3 to 3 micromol/L for 48 hrs by Western blot analysis; format: functional, cell-based; conditions: dose 0.3-3 µmol/L
[9] = test system: MM1.S; assay: Downregulation of CDK2 protein expression in human MM1.S cells incubated at 0.3 to 3 micromol/L for 48 hrs by Western blot analysis; format: functional, cell-based; conditions: dose 0.3-3 µmol/L; method in brief: as §1
[10] = test system: OPM-2/BTZ; assay: Downregulation of phospho-Rb protein expression in human OPM-2/BTZ cells incubated at 0.3 to 3 micromol/L for 48 hrs by Western blot analysis; format: functional, cell-based; conditions: dose 0.3-3 µmol/L
[11] = test system: OPM-2/BTZ; assay: Upregulation of p27 protein expression in human OPM-2/BTZ cells incubated at 0.3 to 3 micromol/L for 48 hrs by Western blot analysis; format: functional, cell-based; conditions: dose 0.3-3 µmol/L
[12] = test system: MM1.S; assay: Synergistic activity against human MM.1S cells assessed as combination index […] in presence of 1.25 uM UNC1999 […] at 0.5 uM incubated for 48 hrs by […] assay; format: functional
Method in brief: (§2)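 Cells were exposed to the EZH2/EZH1 inhibitor (UNC1999 or GSK126) for 72 h in total, with the Akt inhibitor added for the last 48 h. Viability was read by MTS assay relative to untreated control cells, in triplicate. The combination index for each dose pair came from isobologram analysis.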

[13] = test system: MM1.S; assay: Synergistic activity against human MM.1S cells assessed as combination index […] compound addition at 0.125 uM incubated for 48 hrs by […]; format: functional; method in brief: as §2
[14] = test system: MM1.S; assay: Synergistic activity against human MM.1S cells assessed as combination index preincubated in presence of 1.25 uM GSK126 […] at 0.25 uM incubated for 48 hrs by […]; format: functional; method in brief: as §2
[15] = test system: MM1.S; assay: Synergistic activity against human MM.1S cells assessed as combination index […] at 0.125 uM incubated for 48 hrs by […]; format: functional; method in brief: as §2
[16] = test system: NCI-H929; assay: Synergistic activity against human NCI-H929 cells assessed as combination index preincubated in presence of 2.5 uM UNC1999 […] at 0.5 uM incubated for 48 hrs by […]; format: functional; method in brief: as §2
[17] = test system: OPM-2/BTZ; assay: Synergistic activity against human OPM-2/BTZ cells assessed as combination index preincubated in presence of 1.25 uM GSK126 for 72 hrs followed by compound addition at 0.5 uM incubated for 48 hrs by MTT assay; format: functional
[18] = test system: OPM-2/BTZ; assay: Synergistic activity against human OPM-2/BTZ cells assessed as combination index preincubated in presence of 5 uM GSK126 for 72 hrs followed by compound addition at 0.5 uM incubated for 48 hrs by MTT assay; format: functional
[19] = test system: OPM-2; assay: Synergistic activity against human OPM-2 cells assessed as combination index preincubated in presence of 5 uM GSK126 for 72 hrs followed by compound addition at 5 uM incubated for 48 hrs by MTT assay; format: functional
[20] = test system: MM1.S; assay: Induction of apoptosis in human MM1.S cells assessed as early apoptotic cells preincubated in presence of 5 micromol/L UNC1999 for 48 hrs followed by compound addition at 2 micromol/L incubated for 12 hrs by annexin V/PI staining based flow cytometry (reference value: 8.03%); format: functional; conditions: dose 2 µmol/L, at 2 µM
[21] = test system: MM1.S; assay: Cytotoxicity against human MM1.S cells transduced with EZH1 assessed as enhanced sensitivity at 0.156 to 2.5 micromol/L 48 hrs by MTS assay; format: functional, cell-based; conditions: dose 0.156-2.5 µmol/L
Method in brief: (§3)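 MM.1S or H929 cells transduced with lentiviral shRNA against EZH1 or against luciferase (shLuc control), then given TAS-117 at the indicated doses for 48 h. Viability by MTS relative to untreated control; mean ± SD of triplicates; compared with shLuc.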

[22] = test system: MM1.S; assay: Upregulation of EZH1 mRNA expression in human MM1.S cells transduced with EZH1 at 0.3 micromol/L after 24 hrs by qRT-PCR analysis relative to control; format: functional, cell-based; conditions: dose 0.3 µmol/L
Method in brief: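 MM.1S cells were transduced with lentiviral shRNA against EZH1 or luciferase (shLuc control). Cells were then given graded TAS-117 for 24 h. EZH1 mRNA was measured by qRT-PCR and normalized to GAPDH.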

[23] = test system: NCI-H929; assay: Cytotoxicity against human NCI-H929 cells transduced with EZH1 assessed as enhanced sensitivity at 0.156 to 2.5 micromol/L 48 hrs by MTS assay; format: functional, cell-based; conditions: dose 0.156-2.5 µmol/L; method in brief: as §3
[24] = test system: MM1.S; assay: Upregulation of FOXO3 in human MM1.S cells assessed as enhanced nuclear accumulation at 0.5 micromol/L after 24 hrs by immunofluorescence staining; format: functional, cell-based; conditions: dose 0.5 µmol/L
Method in brief: (§4)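 MM.1S and H929 cells were treated with or without 0.5 μmol/L TAS-117 for 24 h. Cells were immunostained with anti-FOXO3. Jurkat cells served as positive control and cells without primary antibody as negative control. Read-out was the average fluorescence intensity of the nuclear FOXO3 fraction versus untreated cells.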

[25] = test system: NCI-H929; assay: Upregulation of FOXO3 in human NCI-H929 cells assessed as enhanced nuclear accumulation at 0.5 micromol/L after 24 hrs by immunofluorescence staining; format: functional, cell-based; conditions: dose 0.5 µmol/L; method in brief: as §4
[26] = test system: OPM-2; assay: Synergistic activity against human OPM-2 cells assessed as combination index preincubated in presence of 5 uM UNC1999 for 72 hrs followed by compound addition at 1.25 uM incubated for 48 hrs by MTT assay; format: functional
[27] = test system: NCI-H929; assay: Induction of apoptosis in human NCI-H929 cells assessed as live cells at 2 micromol/L incubated for 12 hrs by annexin V/PI staining based flow cytometry (reference value: 95.6%); format: functional; conditions: dose 2 µmol/L, at 2 µM

C[C@]1(O)C[C@@](N)(c2ccc(-c3nc4n(c3-c3ccccc3)COc3ccncc3-4)cc2)C1 [PIFUSERTIB]
Activity [1]: Active | Activity [2]: Active | Activity [3]: Active | Activity [4]: Active | Activity [5]: Active | Activity [6]: Active | Activity [7]: Active | Activity [8]: Active | Activity [9]: Active | Activity [10]: Active | Activity [11]: Active | CI [12]: 0.357 | CI [13]: 0.751 | CI [14]: 0.954 | CI [15]: 0.532 | CI [16]: 0.807 | CI [17]: 0.624 | CI [18]: 1.112 | CI [19]: 5.39 | Activity [20]: 40.7% | Activity [21]: Active | Activity [22]: Active | Activity [23]: Active | Activity [24]: Active | Activity [25]: Active | CI [26]: 5.25 | Activity [27]: 91.7%
